Tested on: HEK-293T
Experiment: Multiplex assay against HEK293T
Type: toxicity, cell-based
Conditions: human
Procedure, shortened: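 Live cells carried four stains from seeding: Hoechst33342, BioTracker Green Microtubule Cytoskeleton Dye, MitoTracker Red and Annexin V Alexa Fluor 680. They were imaged on a CQ1 microscope at 37°C and 5% CO2 after compound addition. Using CellPathfinder machine-learning gating, cells were split into Hoechst high-intensity objects or normal cells, normal cells into healthy, pyknosed or fragmented nuclei, and pyknosed cells into mitotic or apoptotic; tubulin, mitochondrial-mass and membrane-permeability phenotypes are per cents of healthy-nucleus cells.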

[1] = 12 h, 1 µM, compound concentration 1 uM, replicate 1
[2] = 12 h, 1 µM, compound concentration 1 uM, replicate 2
[3] = 12 h, 10 µM, compound concentration 10 uM, replicate 1
[4] = 12 h, 10 µM, compound concentration 10 uM, replicate 2
[5] = 24 h, 1 µM, compound concentration 1 uM, replicate 1
[6] = 24 h, 1 µM, compound concentration 1 uM, replicate 2
[7] = 24 h, 10 µM, compound concentration 10 uM, replicate 1
[8] = 24 h, 10 µM, compound concentration 10 uM, replicate 2
[9] = 48 h, 1 µM, compound concentration 1 uM, replicate 1
[10] = 48 h, 1 µM, compound concentration 1 uM, replicate 2
[11] = 48 h, 10 µM, compound concentration 10 uM, replicate 1
[12] = 48 h, 10 µM, compound concentration 10 uM, replicate 2

SMILES: CCCn1c(=O)c2[nH]c(C3CCCC3)nc2n(CCC)c1=O [1,3-DIPROPYL-8-CYCLOPENTYLXANTHINE [DPCPX]]
- Population Apoptotic (%) [1]: 35%
- Population Fragmented Nuclei (%) [1]: 7%
- Population Healthy Nuclei (%) [1]: 79%
- Population Hoechst High Intensity Objects (%) [1]: 6%
- Population Membrane Permeable-Phenotype (%) [1]: 0%
- Population Mitochondria Different-Phenotype (%) [1]: 44%
- Population Mitotic Cells (%) [1]: 64%
- Population Normal (%) [1]: 93%
- Population Pyknosed Nuclei (%) [1]: 12%
- Population Tubulin-Different-Phenotype (%) [1]: 32%
- Total Cell Count [1]: 443
- Population Apoptotic (%) [2]: 54%
- Population Fragmented Nuclei (%) [2]: 3%
- Population Healthy Nuclei (%) [2]: 81%
- Population Hoechst High Intensity Objects (%) [2]: 3%
- Population Mitochondria Different-Phenotype (%) [2]: 52%
- Population Mitotic Cells (%) [2]: 45%
- Population Normal (%) [2]: 96%
- Population Pyknosed Nuclei (%) [2]: 14%
- Population Tubulin-Different-Phenotype (%) [2]: 15%
- Total Cell Count [2]: 361
- Population Apoptotic (%) [3]: 60%
- Population Fragmented Nuclei (%) [3]: 12%
- Population Healthy Nuclei (%) [3]: 68%
- Population Hoechst High Intensity Objects (%) [3]: 5%
- Population Membrane Permeable-Phenotype (%) [3]: 0%
- Population Mitochondria Different-Phenotype (%) [3]: 58%
- Population Mitotic Cells (%) [3]: 39%
- Population Normal (%) [3]: 94%
- Population Pyknosed Nuclei (%) [3]: 19%
- Population Tubulin-Different-Phenotype (%) [3]: 51%
- Total Cell Count [3]: 295
- Population Apoptotic (%) [4]: 54%
- Population Fragmented Nuclei (%) [4]: 7%
- Population Healthy Nuclei (%) [4]: 75%
- Population Hoechst High Intensity Objects (%) [4]: 18%
- Population Mitochondria Different-Phenotype (%) [4]: 68%
- Population Mitotic Cells (%) [4]: 45%
- Population Normal (%) [4]: 81%
- Population Pyknosed Nuclei (%) [4]: 16%
- Population Tubulin-Different-Phenotype (%) [4]: 45%
- Total Cell Count [4]: 337
- Population Apoptotic (%) [5]: 26%
- Population Fragmented Nuclei (%) [5]: 8%
- Population Healthy Nuclei (%) [5]: 78%
- Population Hoechst High Intensity Objects (%) [5]: 4%
- Population Membrane Permeable-Phenotype (%) [5]: 1%
- Population Mitochondria Different-Phenotype (%) [5]: 25%
- Population Mitotic Cells (%) [5]: 73%
- Population Normal (%) [5]: 95%
- Population Pyknosed Nuclei (%) [5]: 13%
- Population Tubulin-Different-Phenotype (%) [5]: 20%
- Total Cell Count [5]: 610
- Population Apoptotic (%) [6]: 28%
- Population Fragmented Nuclei (%) [6]: 7%
- Population Healthy Nuclei (%) [6]: 82%
- Population Hoechst High Intensity Objects (%) [6]: 3%
- Population Membrane Permeable-Phenotype (%) [6]: 0%
- Population Mitochondria Different-Phenotype (%) [6]: 45%
- Population Mitotic Cells (%) [6]: 71%
- Population Normal (%) [6]: 96%
- Population Pyknosed Nuclei (%) [6]: 10%
- Population Tubulin-Different-Phenotype (%) [6]: 19%
- Total Cell Count [6]: 403
- Population Apoptotic (%) [7]: 50%
- Population Fragmented Nuclei (%) [7]: 8%
- Population Healthy Nuclei (%) [7]: 76%
- Population Hoechst High Intensity Objects (%) [7]: 4%
- Population Membrane Permeable-Phenotype (%) [7]: 0%
- Population Mitochondria Different-Phenotype (%) [7]: 43%
- Population Mitotic Cells (%) [7]: 50%
- Population Normal (%) [7]: 95%
- Population Pyknosed Nuclei (%) [7]: 14%
- Population Tubulin-Different-Phenotype (%) [7]: 40%
- Total Cell Count [7]: 379
- Population Apoptotic (%) [8]: 41%
- Population Fragmented Nuclei (%) [8]: 7%
- Population Healthy Nuclei (%) [8]: 79%
- Population Hoechst High Intensity Objects (%) [8]: 15%
- Population Mitochondria Different-Phenotype (%) [8]: 55%
- Population Mitotic Cells (%) [8]: 58%
- Population Normal (%) [8]: 84%
- Population Pyknosed Nuclei (%) [8]: 13%
- Population Tubulin-Different-Phenotype (%) [8]: 31%
- Total Cell Count [8]: 411
- Population Apoptotic (%) [9]: 33%
- Population Fragmented Nuclei (%) [9]: 11%
- Population Healthy Nuclei (%) [9]: 81%
- Population Hoechst High Intensity Objects (%) [9]: 1%
- Population Membrane Permeable-Phenotype (%) [9]: 1%
- Population Mitochondria Different-Phenotype (%) [9]: 17%
- Population Mitotic Cells (%) [9]: 66%
- Population Normal (%) [9]: 98%
- Population Pyknosed Nuclei (%) [9]: 7%
- Population Tubulin-Different-Phenotype (%) [9]: 17%
- Total Cell Count [9]: 957
- Population Apoptotic (%) [10]: 39%
- Population Fragmented Nuclei (%) [10]: 14%
- Population Healthy Nuclei (%) [10]: 80%
- Population Hoechst High Intensity Objects (%) [10]: 3%
- Population Membrane Permeable-Phenotype (%) [10]: 0%
- Population Mitochondria Different-Phenotype (%) [10]: 22%
- Population Mitotic Cells (%) [10]: 60%
- Population Normal (%) [10]: 96%
- Population Pyknosed Nuclei (%) [10]: 5%
- Population Tubulin-Different-Phenotype (%) [10]: 13%
- Total Cell Count [10]: 593
- Population Apoptotic (%) [11]: 29%
- Population Fragmented Nuclei (%) [11]: 14%
- Population Healthy Nuclei (%) [11]: 76%
- Population Hoechst High Intensity Objects (%) [11]: 3%
- Population Membrane Permeable-Phenotype (%) [11]: 1%
- Population Mitochondria Different-Phenotype (%) [11]: 37%
- Population Mitotic Cells (%) [11]: 70%
- Population Normal (%) [11]: 96%
- Population Pyknosed Nuclei (%) [11]: 8%
- Population Tubulin-Different-Phenotype (%) [11]: 30%
- Total Cell Count [11]: 511
- Population Apoptotic (%) [12]: 45%
- Population Healthy Nuclei (%) [12]: 75%
- Population Hoechst High Intensity Objects (%) [12]: 7%
- Population Membrane Permeable-Phenotype (%) [12]: 0%
- Population Mitochondria Different-Phenotype (%) [12]: 36%
- Population Mitotic Cells (%) [12]: 54%
- Population Normal (%) [12]: 92%
- Population Pyknosed Nuclei (%) [12]: 10%
- Population Tubulin-Different-Phenotype (%) [12]: 23%
- Total Cell Count [12]: 516
